Assay results taken from ChEMBL document CHEMBL2375283, “Design and synthesis of 1-aryl-5-anilinoindazoles as c-Jun N-terminal kinase inhibitors” (Bioorg Med Chem Lett, 2013).

Tests used:
[1] = target: Mitogen-activated protein kinase 8 (Homo sapiens, UniProt P45983); test: Inhibition of JNK1 (unknown origin)-mediated ATF2 Thr71 phosphorylation by HTRF assay
Summary of the method: (§1)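 The kinase reaction used biotinylated ATF2 substrate with ATP. The phospho-Thr71-ATF2 product was detected by HTRF with a Europium-cryptate labeled anti-phospho-Thr71-ATF2 antibody. IC50 values are averages of two or more experiments.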

Homo sapiens = organism: Homo sapiens; test: Selectivity ratio of IC50 for JNK1 (unknown origin) to IC50 for JNK3 (unknown origin)
[2] = target: Mitogen-activated protein kinase 10 (Homo sapiens, UniProt P53779); test: Inhibition of JNK3 (unknown origin)-mediated ATF2 Thr71 phosphorylation by HTRF assay; summary of the method: as §1
[3] = AUC in Sprague-Dawley rat at 1 mg/kg, iv and 2 mg/kg, po; type: ADME, organism-based; conditions: plasma
Summary of the method: (§2)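 Rats received compound intravenously at 1 mg/kg or by oral gavage at 2 mg/kg. Blood was sampled at 5, 15 and 30 min and at 1, 2, 4, 6 and 8 h into EDTA tubes, and plasma was obtained by centrifugation. Plasma proteins were precipitated with acetonitrile, and drug levels were quantified by LC–MS/MS.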

[4] = Half life in Sprague-Dawley rat at 1 mg/kg, iv and 2 mg/kg, po; type: ADME, organism-based; conditions: in vivo; summary of the method: as §2
[5] = Plasma clearance in Sprague-Dawley rat at 1 mg/kg, iv and 2 mg/kg, po; type: ADME, organism-based; summary of the method: as §2
[6] = Plasma concentration in C57BL6 mouse at 10 mg/kg, ip after 2 hrs; type: ADME, organism-based; set-up: dose 10 mg/kg, route intraperitoneal
Summary of the method: (§3)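 C57Bl6 mice (n = 3) were given 10 mg/kg intraperitoneally. Blood and brain were collected 2 h later, and plasma was frozen at −80 °C. Plasma (1:5 v/v) and brain (1:5 w/v) were mixed with acetonitrile, and brain was probe-sonicated. Drug levels were measured by LC–MS/MS against standards prepared in plasma or in blank brain matrix.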

[7] = Drug uptake in C57BL6 mouse brain at 10 mg/kg, ip after 2 hrs; type: ADME, organism-based; set-up: dose 10 mg/kg, route intraperitoneal; conditions: read-out: Drug uptake; summary of the method: as §3
[8] = Oral bioavailability in Sprague-Dawley rat at 2 mg/kg; type: ADME, organism-based; conditions: in vivo; summary of the method: as §2
[9] = Half life in human liver microsomes; type: ADME, Microsome
[10] = Half life in rat liver microsomes; type: ADME, Microsome
[11] = target: Mitogen-activated protein kinase 10 (Rattus norvegicus, UniProt P49187); test: Inhibition of JNK3-mediated c-Jun phosphorylation in rat INS-1 cells after 3 hrs by ELISA; type: cell-based, INS1
Chain of Mitogen-activated protein kinase 10 (Rattus norvegicus, UniProt P49187) (P49187 whole entry): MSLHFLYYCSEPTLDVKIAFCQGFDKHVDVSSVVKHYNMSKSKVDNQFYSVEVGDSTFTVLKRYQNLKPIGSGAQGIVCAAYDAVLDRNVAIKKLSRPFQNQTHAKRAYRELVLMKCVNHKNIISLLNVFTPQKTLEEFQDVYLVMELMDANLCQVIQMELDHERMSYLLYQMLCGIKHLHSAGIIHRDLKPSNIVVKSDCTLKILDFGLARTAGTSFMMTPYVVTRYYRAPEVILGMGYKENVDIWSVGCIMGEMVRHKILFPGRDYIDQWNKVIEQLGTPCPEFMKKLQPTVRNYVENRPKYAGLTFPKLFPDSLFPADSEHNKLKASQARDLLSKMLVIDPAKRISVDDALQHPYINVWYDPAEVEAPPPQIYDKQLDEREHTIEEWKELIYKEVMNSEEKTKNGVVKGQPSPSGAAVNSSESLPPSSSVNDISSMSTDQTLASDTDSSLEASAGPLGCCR

Chain of Mitogen-activated protein kinase 8 (P45983 whole entry): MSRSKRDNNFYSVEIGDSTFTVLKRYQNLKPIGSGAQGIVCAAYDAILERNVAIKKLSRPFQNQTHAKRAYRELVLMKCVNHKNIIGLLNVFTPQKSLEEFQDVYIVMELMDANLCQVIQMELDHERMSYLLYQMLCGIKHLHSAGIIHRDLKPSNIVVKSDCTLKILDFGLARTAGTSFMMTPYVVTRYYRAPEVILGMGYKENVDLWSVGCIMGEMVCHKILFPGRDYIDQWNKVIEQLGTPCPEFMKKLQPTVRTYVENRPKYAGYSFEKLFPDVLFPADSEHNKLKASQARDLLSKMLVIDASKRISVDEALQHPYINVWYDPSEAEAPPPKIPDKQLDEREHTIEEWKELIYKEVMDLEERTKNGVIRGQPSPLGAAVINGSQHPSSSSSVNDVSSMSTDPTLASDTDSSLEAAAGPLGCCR
Chain of Mitogen-activated protein kinase 10 (Homo sapiens, UniProt P53779) (P53779 whole entry): as the sequence (P49187 whole entry) above, with H27Q, S32Y, V33I, V34A counted along it

SMILES | IC50 [1] [nM] | Ratio IC50 (Homo sapiens) | IC50 [2] [nM] | AUC [3] [µM·h] | half-life [4] [min] | clearance [5] [mL/min/kg] | concentration at 2 h [6] [nM] | concentration at 2 h [7] [nM] | bioavailability [8] [%] | half-life [9] [min] | half-life [10] [min] | IC50 [11] [nM]
Cc1cccc(Nc2ccc3c(cnn3-c3cccc(C(=O)NCCN4CCN(C5CCC5)CC4)c3)c2)c1Cl | 970 | 5 | 40 | 0.72 | 198 | 25 | 1200 | 3900 | 27 | – | – | –
CN1CCN(CCNC(=O)c2cccc(-n3ncc4cc(Nc5c(Cl)cccc5Cl)ccc43)c2)CC1 | 1200 | 5 | 50 | 0.38 | 120 | 34 | 2120 | 810 | 20 | – | – | –
O=C(NCCO)c1cccc(-n2ncc3cc(Nc4ccccc4Cl)ccc32)c1 | 800 | 5 | 35 | – | – | – | – | – | – | – | – | ≥ 20000
COc1cc(NC(=O)c2cccc(-n3cc(Nc4nc5ccccc5[nH]4)cn3)c2)cc(OC)c1OC | – | – | > 20000 | – | – | – | – | – | – | – | – | –
Cc1cc(NC(=O)c2cccc(-n3ncc4cc(Nc5ccccc5F)ccc43)c2)ccc1N1CCOCC1 | 170 | 5 | 38 | – | – | – | – | – | – | – | – | –
CN1CCN(CCNC(=O)c2cncc(-n3ncc4cc(Nc5c(Cl)cccc5Cl)ccc43)c2)CC1 | – | 10 | 110 | – | – | – | – | – | – | – | – | –
O=C(NCCCN1CCOCC1)c1ccc(-n2ncc3cc(Nc4ccccc4Cl)ccc32)cc1 | 920 | – | 33 | – | – | – | 240 | 690 | – | – | – | ≥ 20000
Cc1cccc(NC(=O)c2cccc(-n3ncc4cc(Nc5ccccc5F)ccc43)c2)c1 | 470 | 5 | 120 | 0.5 | 18 | 79 | 350 | 30 | 7 | 8.9 | 6 | –
COc1ccccc1Nc1ccc2c(cnn2-c2cccc(C(=O)NCCCN3CCOCC3)c2)c1 | – | 5 | 43 | – | – | – | – | – | – | – | – | –
O=C(NCCN1CCOCC1)c1cccc(-n2ncc3cc(Nc4c(Cl)cccc4Cl)ccc32)c1 | 1380 | 5 | 77 | – | – | – | – | – | – | – | – | –
O=C(NCCN1CCOCC1)c1ccnc(-n2ncc3cc(Nc4ccccc4Cl)ccc32)c1 | 2300 | 10 | 120 | 0.01 | 30 | 54 | 530 | 1400 | 5 | – | – | 5300
O=C(NCCN1CCOCC1)c1cccc(-n2ncc3cc(Nc4ccccn4)ccc32)c1 | 7100 | 5 | 1400 | – | – | – | – | – | – | – | – | –
O=C(NCCN1CCOCC1)c1cccc(-n2ncc3cc(Nc4ccccc4Cl)ccc32)n1 | 7010 | 10 | 640 | – | – | – | – | – | – | – | – | –
COc1cc(NC(=O)c2cccc(-n3ncc4cc(Nc5ccccc5C)ccc43)c2)cc(OC)c1OC | – | 5 | 59 | – | – | – | – | – | – | – | – | –
Cc1cc(NC(=O)c2cccc(-n3ncc4cc(Nc5ccccc5Cl)ccc43)c2)ccc1N1CCOCC1 | 160 | 5 | 32 | – | – | – | – | – | – | – | – | –
Cc1cccc(CC(=O)Nc2cnn(-c3cccc(C(=O)NC4CCOC(C)(C)C4)c3)c2)c1 (stereo not given) | ≥ 20000 | > 25 | 1100 | – | – | – | – | – | – | – | – | –
Cc1cccc(NC(=O)c2cccc(-n3ncc4cc(Nc5ccccc5C)ccc43)c2)c1 | – | 5 | 250 | – | – | – | – | – | – | – | – | –

The remaining molecules from weak to strong by IC50 [2], led by results:

IC50 [1] [nM] | Ratio IC50 (Homo sapiens) | IC50 [2] [nM] | AUC [3] [µM·h] | half-life [4] [min] | clearance [5] [mL/min/kg] | concentration at 2 h [6] [nM] | concentration at 2 h [7] [nM] | bioavailability [8] [%] | half-life [9] [min] | half-life [10] [min] | IC50 [11] [nM] | SMILES
– | 10 | 640 | – | – | – | – | – | – | – | – | – | O=C(NCCN1CCOCC1)c1cc(-n2ncc3cc(Nc4c(Cl)cccc4Cl)ccc32)ccn1
1200 | 10 | 170 | – | – | – | – | – | – | – | – | – | O=C(NCCN1CCOCC1)c1cccc(-n2ncc3cc(Nc4ccccc4)cnc32)c1
1300 | 10 | 80 | – | – | – | – | – | – | – | – | – | O=C(NCCN1CCOCC1)c1cccc(-n2ncc3cc(Nc4ccccc4Cl)ncc32)c1
730 | 5 | 63 | – | – | – | – | – | – | – | – | – | NC(=O)c1cccc(-n2ncc3cc(Nc4ccccc4F)ccc32)c1
750 | 5 | 54 | – | – | – | 560 | 550 | – | – | – | 4100 | O=C(NCCN1CCOCC1)c1cccc(-n2ncc3cc(Nc4ccccc4Cl)ccc32)c1
430 | 5 | 46 | – | – | – | – | – | – | – | – | – | CCOc1ccc(NC(=O)c2cccc(-n3ncc4cc(Nc5ccccc5F)ccc43)c2)cc1OC
200 | 10 | 24 | – | – | – | – | – | – | 12.8 | 5.8 | – | COc1cc(NC(=O)c2cccc(-n3ncc4cc(Nc5ccccc5)ccc43)c2)cc(OC)c1OC
– | 5 | 22 | – | – | – | – | – | – | – | – | – | O=C(NCCCN1CCOCC1)c1cccc(-n2ncc3cc(Nc4ccccc4F)ccc32)c1
410 | 5 | 15 | 0.01 | 30 | 123 | 280 | 570 | 6 | 8.6 | 5.6 | – | O=C(NCCCN1CCOCC1)c1cccc(-n2ncc3cc(Nc4ccccc4Cl)ccc32)c1
93 | 5 | 12 | – | – | – | – | – | – | – | – | – | COc1cc(NC(=O)c2cccc(-n3ncc4cc(Nc5ccccc5Cl)ccc43)c2)cc(OC)c1OC
73 | 5 | 9 | 0.05 | 90 | 57 | 790 | 50 | 5 | – | – | – | COc1cc(NC(=O)c2cccc(-n3ncc4cc(Nc5ccccc5F)ccc43)c2)cc(OC)c1OC
